{"data": "Experimental data collected from several papers", "target": "Myosin-IIIb (MYO3B, Homo sapiens, UniProt Q8WXR4)", "One construct used (Q8WXR4 1-1341)": "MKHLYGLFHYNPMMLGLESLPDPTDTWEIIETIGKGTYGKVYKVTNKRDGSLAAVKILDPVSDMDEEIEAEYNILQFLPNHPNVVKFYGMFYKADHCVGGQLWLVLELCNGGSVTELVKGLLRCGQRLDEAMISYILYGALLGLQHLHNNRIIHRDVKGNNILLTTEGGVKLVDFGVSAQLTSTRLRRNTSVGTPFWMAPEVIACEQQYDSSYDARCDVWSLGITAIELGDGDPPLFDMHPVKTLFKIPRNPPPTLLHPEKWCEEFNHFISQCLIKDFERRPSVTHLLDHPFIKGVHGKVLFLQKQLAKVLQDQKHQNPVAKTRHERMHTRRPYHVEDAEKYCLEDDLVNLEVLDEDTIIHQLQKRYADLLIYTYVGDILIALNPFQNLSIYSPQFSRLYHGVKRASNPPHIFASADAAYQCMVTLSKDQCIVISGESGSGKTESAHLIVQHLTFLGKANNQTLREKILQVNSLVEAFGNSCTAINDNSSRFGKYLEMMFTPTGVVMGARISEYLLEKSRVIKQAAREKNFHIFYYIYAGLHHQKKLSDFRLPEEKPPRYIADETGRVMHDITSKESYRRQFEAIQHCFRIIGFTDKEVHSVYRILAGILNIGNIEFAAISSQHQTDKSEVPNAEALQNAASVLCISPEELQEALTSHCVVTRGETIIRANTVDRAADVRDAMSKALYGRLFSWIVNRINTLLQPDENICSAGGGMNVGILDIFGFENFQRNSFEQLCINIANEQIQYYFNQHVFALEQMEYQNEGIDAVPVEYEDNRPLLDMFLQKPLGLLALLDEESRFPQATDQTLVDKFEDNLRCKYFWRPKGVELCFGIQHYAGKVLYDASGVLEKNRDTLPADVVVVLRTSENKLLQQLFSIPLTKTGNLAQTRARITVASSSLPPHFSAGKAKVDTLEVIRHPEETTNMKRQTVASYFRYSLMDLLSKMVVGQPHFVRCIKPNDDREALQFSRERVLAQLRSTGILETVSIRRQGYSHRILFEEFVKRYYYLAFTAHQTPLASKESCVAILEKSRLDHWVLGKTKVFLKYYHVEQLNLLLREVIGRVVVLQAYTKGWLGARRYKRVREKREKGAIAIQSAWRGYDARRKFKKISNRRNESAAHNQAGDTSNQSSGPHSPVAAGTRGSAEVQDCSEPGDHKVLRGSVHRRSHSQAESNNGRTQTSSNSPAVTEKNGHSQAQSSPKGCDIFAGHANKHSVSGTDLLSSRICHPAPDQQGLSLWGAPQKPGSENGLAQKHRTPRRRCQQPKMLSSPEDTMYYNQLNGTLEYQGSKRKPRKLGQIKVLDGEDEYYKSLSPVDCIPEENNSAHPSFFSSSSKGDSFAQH", "note": "Lines come from different studies, so protocols differ."}
{"SMILES": "FC(F)(F)Oc1cccc(-c2cnc3ccc(-c4ccncc4)nn23)c1", "read-out": "cell-free assay", "technique": "competition with immobilised ligand", "tested at": "5 µM", "remaining binding [%]": 100}
{"SMILES": "CN(C)c1nccc(-c2cnn3ncccc23)n1", "read-out": "binding", "tested at": "1 µM", "remaining binding [%]": 100}
{"SMILES": "CNCc1ccccc1-c1csc([C@@H](C)Nc2nc(C)nc3cc(OC)c(OC)cc23)c1", "read-out": "cell-free assay", "technique": "competition with immobilised ligand", "tested at": "1 µM", "remaining binding [%]": 47}
{"SMILES": "C[C@H]1CCN(c2nccc(-c3cnn4ncccc34)n2)C1", "read-out": "binding", "tested at": "1 µM", "remaining binding [%]": 100}
{"SMILES": "Cc1nc(N2CC[C@@H](O)C2)ncc1-c1cc(C(F)(F)F)cc2[nH]ncc12", "read-out": "binding", "technique": "competition with immobilised ligand", "tested at": "1 µM", "remaining binding [%]": 93}
{"SMILES": "COc1ncc2cc3ccccc3nc2c1C#N", "read-out": "binding", "technique": "competition with immobilised ligand", "tested at": "5 µM", "remaining binding [%]": 96}
{"SMILES": "CN(c1nccc(-c2cnn3ncccc23)n1)C1CC1", "read-out": "binding", "tested at": "1 µM", "remaining binding [%]": 83}
{"SMILES": "FC(F)(F)c1ccc2c(c1)nc(-c1cccnc1)n2C1CC1", "read-out": "cell-free assay", "technique": "competition with immobilised ligand", "tested at": "1 µM", "remaining binding [%]": 67}
{"SMILES": "C[C@@H](c1ccc(-n2cnc3c(N)ncnc32)cc1)N1CCc2nn(C)c(Cc3ccccc3)c2C1=O", "read-out": "binding", "technique": "competition with immobilised ligand", "tested at": "0.1 µM", "remaining binding [%]": 77}
{"SMILES": "O=C(NCCCN1CCOCC1)c1ccc(Nc2nccc(-c3cc4ccccc4s3)n2)cc1", "read-out": "binding", "technique": "competition with immobilised ligand", "tested at": "1 µM", "remaining binding [%]": 100}
{"SMILES": "c1cnn2ncc(-c3ccnc(N4CCC45COC5)n3)c2c1", "read-out": "binding", "tested at": "1 µM", "remaining binding [%]": 100}
{"SMILES": "c1cncc(-c2cccc(Nc3nccc(NC4CCCCC4)n3)c2)c1", "read-out": "binding", "technique": "competition with immobilised ligand", "tested at": "10 µM", "remaining binding [%]": 100}
{"SMILES": "O=C(Nc1c[nH]nc1C(=O)NC1CCNCC1)c1cc(F)cc(F)c1", "read-out": "binding", "technique": "competition with immobilised ligand", "tested at": "1 µM", "remaining binding [%]": 100}
{"SMILES": "COc1ccnn2ncc(-c3ccnc(N(C)C)n3)c12", "read-out": "binding", "tested at": "1 µM", "remaining binding [%]": 100}
{"SMILES": "O=C(N[C@H]1CCCCC/C=C\\C2C[C@@]2(C(=O)O)NC(=O)[C@@H]2C[C@@H](Oc3ccncc3)CN2C1=O)OC1CCCC1 (stereo partly drawn)", "read-out": "binding", "technique": "competition with immobilised ligand", "tested at": "1 µM", "remaining binding [%]": 38}
{"SMILES": "COc1cnc(Nc2cccc(S(N)(=O)=O)c2)nc1N1CCN(c2ccccc2)C(=O)C1", "read-out": "binding", "technique": "competition with immobilised ligand", "tested at": "1 µM", "remaining binding [%]": 94}
{"SMILES": "CN(C)c1nccc(-c2cnc3ncccn23)n1", "read-out": "binding", "tested at": "1 µM", "remaining binding [%]": 79}
{"SMILES": "O=C(NCCCN1CCOCC1)c1ccc(Nc2ncc(Cl)c(-c3ccc(Cl)s3)n2)cc1", "read-out": "binding", "technique": "competition with immobilised ligand", "tested at": "1 µM", "remaining binding [%]": 100}
{"SMILES": "N#CC1(c2ccccn2)CCN(Cc2cc(C(=O)N3CCCC3)c(=O)n3ccccc23)CC1", "read-out": "cell-free assay", "technique": "competition with immobilised ligand", "tested at": "1 µM", "remaining binding [%]": 100}
{"SMILES": "O=C(c1ccc(Nc2ncc(Cl)c(-c3cc4ccccc4s3)n2)cc1)N1CCC(N2CCCC2)CC1", "read-out": "binding", "technique": "competition with immobilised ligand", "tested at": "1 µM", "remaining binding [%]": 100}
{"SMILES": "CCC(=O)N[C@H]1CC[C@@H](C(=O)N(C)c2ccc(-c3nc4ccccc4o3)cc2)C1", "read-out": "cell-free assay", "technique": "competition with immobilised ligand", "tested at": "1 µM", "remaining binding [%]": 98}
